Source: the RNAGym collection of RNA variant scans (doi:10.1126/science.aae0568)
This sample holds only a part of the variants without activity.

B1: tRNA (parent)
chain: GUUCCGUUGGCGUAAUGGUAACGCGUCUCCCUCCUAAGGAGAAGACUGCGGGUUCGAGUCCCGUACGGAACG

Variants of: B1
Assay: yeast fitness relative to wild type (ratio to wild type); higher = fitter; tRNA-Arg(CCU), competitive growth, 37 C, YPD
Summary of the method: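 Variants of the tRNA-Arg(CCU) gene were chemically synthesised with a 3% per-site mutation rate across 69 sites and placed at the native genomic locus in Saccharomyces cerevisiae. Six parallel replicates of the pooled strains were competed in YPD at 37°C for 24 hours, and gene amplicons from the start and end populations were read by 100-nucleotide paired-end sequencing. Darwinian fitness relative to wild type was derived from changes in genotype frequencies. Genotypes required ≥ 100 starting reads, and estimates < 0.5 were set to 0.5.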

Going from C4G U32G C62U G67U to C4G U35A, the yeast fitness rises from no more than 0.5 to 0.772.

C4G U35A A36U and C4G U35A C61A cannot be ordered by yeast fitness: no more than 0.5 for the first, no more than 0.5 for the second.

Going from C4G U35A U54C C61G to C4G U35C, the yeast fitness rises from 0.765 to 0.942.

Compared with C4G U35C G39A C62A, C4G U35G A43C U47C is lower in yeast fitness: 0.511 for the first, no more than 0.5 for the second.

First: C4G U35G A70C
Second: C4G U47A
The yeast fitness of the first is lower: 0.552 for the first, 0.854 for the second.

First: C4G U47A G68A
Second: C4G U47C
The yeast fitness of the first is lower: no more than 0.5 for the first, 0.865 for the second.

Going from C4G U53A to C4G U53A G56A, the yeast fitness falls from 0.594 to no more than 0.5.

Compared with C4G U53G C66A, C4G U54A is higher in yeast fitness: no more than 0.5 for the first, 0.572 for the second.

Going from C4G U54C to C4G U54G, the yeast fitness falls from 0.886 to 0.626.

First: C4G U54G C62A
Second: C4G U59A U64G A65C
The yeast fitness of the first is higher: 0.579 for the first, no more than 0.5 for the second.

Going from C4G U64A to C4G U64C, the yeast fitness rises from 0.707 to 0.872.

Going from C4G U64G to C4U A14C, the yeast fitness rises from 0.671 to 0.749.

First: C4U A14C C22A U54C C55G
Second: C4U A14C C29U A65G
The yeast fitness of the first is lower: no more than 0.5 for the first, 0.765 for the second.

C4U A14C C49G C55G and C4U A14C G51C cannot be ordered by yeast fitness: no more than 0.5 for the first, no more than 0.5 for the second.

C4U A14C G68C and C4U A14C U59A C60U cannot be ordered by yeast fitness: no more than 0.5 for the first, no more than 0.5 for the second.

C4U A14G A15C G63C and C4U A14G A36G C60G C61A cannot be ordered by yeast fitness: no more than 0.5 for the first, no more than 0.5 for the second.

Compared with C4U A14G C30A, C4U A14G C30G A36U is lower in yeast fitness: 0.812 for the first, no more than 0.5 for the second.

First: C4U A14G C34G G50C G56C
Second: C4U A14U A36U
The yeast fitness of the first is higher: 0.637 for the first, 0.545 for the second.

C4U A14U A42G C46U and C4U A14U A43U G68A cannot be ordered by yeast fitness: no more than 0.5 for the first, no more than 0.5 for the second.

Going from C4U A14U C24G C30U C60G C62U to C4U A14U C30A U54G A65C, the yeast fitness falls from 0.663 to 0.634.

C4U A14U C33G A69U and C4U A14U C33U C49G C55A cannot be ordered by yeast fitness: no more than 0.5 for the first, no more than 0.5 for the second.

Compared with C4U A14U G39A C49G, C4U A15C is higher in yeast fitness: no more than 0.5 for the first, 0.763 for the second.

C4U A15C A37G A40G G68U and C4U A15C A43U cannot be ordered by yeast fitness: no more than 0.5 for the first, no more than 0.5 for the second.

Compared with C4U A15C C27A C31U A43G C60A, C4U A15C C29U U54C C61G G63A is lower in yeast fitness: 0.526 for the first, no more than 0.5 for the second.

C4U A15C C30G and C4U A15C C30G A69C cannot be ordered by yeast fitness: no more than 0.5 for the first, no more than 0.5 for the second.

C4U A15C C30G A69U and C4U A15C C34G A43C A65U cannot be ordered by yeast fitness: no more than 0.5 for the first, no more than 0.5 for the second.

C4U A15C C46A A57G C61A A70C and C4U A15C C55U G63C cannot be ordered by yeast fitness: no more than 0.5 for the first, no more than 0.5 for the second.

C4U A15C C62G and C4U A15C G17A G18A A36C C55U C66A cannot be ordered by yeast fitness: no more than 0.5 for the first, no more than 0.5 for the second.

C4U A15C G51A and C4U A15C G51C cannot be ordered by yeast fitness: no more than 0.5 for the first, no more than 0.5 for the second.

First: C4U A15C G63C
Second: C4U A15C G67C
The yeast fitness of the first is higher: 0.556 for the first, 0.54 for the second.

Compared with C4U A15G A65U, C4U A15G C22U is lower in yeast fitness: 0.69 for the first, 0.559 for the second.

C4U A15G C22U A69U and C4U A15G C27U G41A cannot be ordered by yeast fitness: no more than 0.5 for the first, no more than 0.5 for the second.

First: C4U A15G C60G
Second: C4U A15G G23C A37U A65U
The yeast fitness of the first is lower: 0.537 for the first, 0.57 for the second.

First: C4U A15G G23C A37U U47C A65U
Second: C4U A15G U16C
The yeast fitness of the first is lower: no more than 0.5 for the first, 0.728 for the second.

Going from C4U A15U A42C U47A A65G to C4U A15U A45C, the yeast fitness rises from no more than 0.5 to 0.611.

C4U A15U U53A C62A and C4U A15U U64C A65G cannot be ordered by yeast fitness: no more than 0.5 for the first, no more than 0.5 for the second.

Going from C4U A20C to C4U A20C A40U C55G, the yeast fitness falls from 1.03 to 0.578.

First: C4U A20C A65C
Second: C4U A20C C22U U47A C62U
The yeast fitness of the first is lower: 0.719 for the first, 0.753 for the second.

Compared with C4U A20C C24G G56A C62A, C4U A20C C27U A40C is higher in yeast fitness: no more than 0.5 for the first, 0.605 for the second.

Compared with C4U A20C C29U, C4U A20C C34G A36G is lower in yeast fitness: 0.715 for the first, 0.606 for the second.

First: C4U A20C C34U C55U
Second: C4U A20C C49U C61A
The yeast fitness of the first is higher: 0.532 for the first, no more than 0.5 for the second.

C4U A20C C55G and C4U A20C G51C A57G cannot be ordered by yeast fitness: no more than 0.5 for the first, no more than 0.5 for the second.

C4U A20C U47A A65U and C4U A20G A40U A70G cannot be ordered by yeast fitness: no more than 0.5 for the first, no more than 0.5 for the second.

Going from C4U A20G A45U C61U C62G to C4U A20G A45U C61U C62G A69C, the yeast fitness rises from 0.53 to 0.602.

Compared with C4U A20G C24U, C4U A20G C27A G52A is lower in yeast fitness: 0.624 for the first, no more than 0.5 for the second.

Going from C4U A20G U28C C31U G50C C55G U59C C60U G67U to C4U A20U A40U, the yeast fitness rises from no more than 0.5 to 0.646.

Compared with C4U A20U A40U G56C, C4U A20U C27G C30G A43G A65C G68C is higher in yeast fitness: no more than 0.5 for the first, 0.639 for the second.

C4U A20U C29G C49G G63C and C4U A20U G50A G52A C60U C61G cannot be ordered by yeast fitness: no more than 0.5 for the first, no more than 0.5 for the second.

C4U A21C A42G and C4U A21C C22A C60U cannot be ordered by yeast fitness: no more than 0.5 for the first, no more than 0.5 for the second.

C4U A21C C24U G38A and C4U A21C C24U G38A G63C cannot be ordered by yeast fitness: no more than 0.5 for the first, no more than 0.5 for the second.

First: C4U A21C C27U G63A A65G
Second: C4U A21C G41U
The yeast fitness of the first is lower: no more than 0.5 for the first, 0.625 for the second.

Compared with C4U A21C U59C, C4U A21G C46A A70U is higher in yeast fitness: no more than 0.5 for the first, 0.76 for the second.

Compared with C4U A21G C46A G67A, C4U A21G G52A is lower in yeast fitness: 0.63 for the first, no more than 0.5 for the second.

C4U A21G G52A G63A and C4U A21G U32A A40C C46A C62U G67A cannot be ordered by yeast fitness: no more than 0.5 for the first, no more than 0.5 for the second.

C4U A21G U47C A70G and C4U A21U A36G A43C C55U A65G cannot be ordered by yeast fitness: no more than 0.5 for the first, no more than 0.5 for the second.

C4U A21U C66A and C4U A21U U28C G52C A57C cannot be ordered by yeast fitness: no more than 0.5 for the first, no more than 0.5 for the second.

C4U A21U U35C G50C and C4U A36C A45C cannot be ordered by yeast fitness: no more than 0.5 for the first, no more than 0.5 for the second.

Going from C4U A36C C46U to C4U A36C C49U G58A, the yeast fitness rises from no more than 0.5 to 0.612.

First: C4U A36C G48A
Second: C4U A36C U54C
The yeast fitness of the first is higher: 0.71 for the first, no more than 0.5 for the second.

Compared with C4U A36G, C4U A36G A69C is lower in yeast fitness: 1.02 for the first, 0.8 for the second.

Going from C4U A36G G39A G67A to C4U A36G G44C, the yeast fitness rises from no more than 0.5 to 0.765.

Going from C4U A36G G44C A69U to C4U A36G G44C C49U, the yeast fitness falls from 0.635 to 0.631.

Compared with C4U A36U, C4U A36U A40C G68A is lower in yeast fitness: 0.82 for the first, no more than 0.5 for the second.

Going from C4U A36U C55A to C4U A36U G52A, the yeast fitness falls from 0.659 to no more than 0.5.

C4U A36U G68A and C4U A36U U47C cannot be ordered by yeast fitness: no more than 0.5 for the first, no more than 0.5 for the second.

C4U A37C C49U C60G and C4U A37C G48C G50C cannot be ordered by yeast fitness: no more than 0.5 for the first, no more than 0.5 for the second.

Compared with C4U A37C G50C, C4U A37G A45U is higher in yeast fitness: no more than 0.5 for the first, 0.707 for the second.

Going from C4U A37G C46U to C4U A37U, the yeast fitness rises from 0.54 to 0.676.

First: C4U A37U A70C
Second: C4U A37U C49U
The yeast fitness of the first is higher: 0.676 for the first, 0.563 for the second.

Going from C4U A37U G52C A65C to C4U A40C, the yeast fitness rises from no more than 0.5 to 0.835.

C4U A40C A70G and C4U A40G A42G A57C C66U cannot be ordered by yeast fitness: no more than 0.5 for the first, no more than 0.5 for the second.

Compared with C4U A40G C60G, C4U A40G C62U is higher in yeast fitness: 0.544 for the first, 0.667 for the second.

First: C4U A40U
Second: C4U A40U C66U
The yeast fitness of the first is higher: 0.898 for the first, 0.762 for the second.

Going from C4U A42C A45G C49U C66A to C4U A42C A69U, the yeast fitness rises from no more than 0.5 to 0.633.

First: C4U A42C G51C A65G
Second: C4U A42C G63C
The yeast fitness of the first is lower: 0.508 for the first, 0.522 for the second.

Compared with C4U A42G A57U, C4U A42G A65U is higher in yeast fitness: 0.551 for the first, 0.611 for the second.

Going from C4U A42G A69C to C4U A42U C49G, the yeast fitness falls from 0.636 to 0.543.

Going from C4U A42U C61A A65C to C4U A43C C62U, the yeast fitness rises from no more than 0.5 to 0.965.

Going from C4U A43C G51A G68U to C4U A43C G67A, the yeast fitness rises from 0.623 to 0.733.

First: C4U A43G C46U
Second: C4U A43U C55G G67A
The yeast fitness of the first is higher: 0.994 for the first, 0.804 for the second.

C4U A45C C55U G68C and C4U A45C C60G A69G cannot be ordered by yeast fitness: no more than 0.5 for the first, no more than 0.5 for the second.

Compared with C4U A45G A57C, C4U A45G C61G A65C A70U is lower in yeast fitness: 0.585 for the first, no more than 0.5 for the second.

First: C4U A45G G51A G67A
Second: C4U A45U
The yeast fitness of the first is lower: no more than 0.5 for the first, 0.968 for the second.

In the case of C4U A45U A69C, the yeast fitness is reported as 0.79.
